From PMC2800315 (Japanese Journal of Clinical Oncology, 2009)

Tests used:
[1] = Pharmacokinetics of RAD001 in blood, Phase I once-daily oral dosing; type: in vivo, Japanese patients; conditions: for CL/F / AUC / Cmax: mean ± SD; for AUC / Cmax / Tmax: human, whole blood, oral; for AUC: AUCτ, 0 to 24 h
Summary of the method: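 Adults aged ≥20 years, Japanese, with refractory advanced tumours; strong CYP3A4 inhibitors or inducers excluded. Oral dosing once daily at 2.5, 5 or 10 mg in continuous 28-day cycles. Per cohort: Cmax, tmax, AUC 0–24 h and CL/F. Descriptive statistics, means ± SD.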

[2] = 673 renal transplant patients; cited from earlier work
[3] = system: esophagogastric cancer; conditions: one esophagogastric cancer patient, daily dose of 5 mg; cited from earlier work
[4] = 2.5 mg/day, Day 1, 2.5 mg/day (n = 3)
[5] = 2.5 mg/day, Day 15, 2.5 mg/day (n = 3)
[6] = 5 mg/day, Day 1, 5 mg/day (n = 3)
[7] = 5 mg/day, Day 15, 5 mg/day (n = 3)
[8] = 10 mg/day, Day 1, 10 mg/day (n = 3)

`CO[C@H]1C[C@@H]2CC[C@@H](C)[C@@](O)(O2)C(=O)C(=O)N2CCCC[C@H]2C(=O)O[C@H]([C@H](C)C[C@@H]2CC[C@@H](OCCO)[C@H](OC)C2)CC(=O)[C@H](C)/C=C(\C)[C@@H](O)[C@@H](OC)C(=O)[C@H](C)C[C@H](C)/C=C/C=C/C=C/1C` [RAD001, everolimus] gave a CL/F ([1]; Day 15, 2.5 mg/day (n = 3)) of 19.1 ± 3.26 L/h, a CL/F ([1]; Day 15, 5 mg/day (n = 3)) of 9.94 ± 3.21 L/h and a CL/F ([1]; Day 15, 10 mg/day (n = 3)) of 14.3 ± 2.23 L/h. For the same compound, the “Time at which Cmax was apparent” value ([1]; after administration of a single oral dose) was 2 h, the “Time to Cmax” value ([1]; after oral administration) was 1 to 2 h and the “Increase of Cmax and AUCτ with dose” value ([1]; day 1, 2.5 to 10 mg) was “almost dose-proportionally”. For the same compound, the “Exposure (AUCτ) after multiple dosing (day 15) relative to single dose (day 1)” value ([1]; days 1 and 15) was “about twice”, the AUC [1, 4] was 85.2 ± 18.7 ng·h/mL and the AUC [1, 5] was 134 ± 24.1 ng·h/mL. It also gave a Cmax [1, 4] of 15.1 ± 2.48 ng/mL, a Cmax [1, 5] of 16.8 ± 1.33 ng/mL and a Tmax ([1]; 2.5 mg/day, tmax Median, Day 1, 2.5 mg/day (n = 3)) of 1.98 h. For the same compound, the Tmax ([1]; 2.5 mg/day, tmax Range, Day 1, 2.5 mg/day (n = 3)) was 0.98 to 2 h, the Tmax ([1]; 2.5 mg/day, tmax Range, Day 15, 2.5 mg/day (n = 3)) was 1 to 1.98 h and the AUC [1, 6] was 211 ± 50 ng·h/mL. For the same compound, the AUC [1, 7] was 543 ± 189 ng·h/mL, the Cmax [1, 6] was 31.5 ± 3.4 ng/mL and the Cmax [1, 7] was 57.6 ± 17.6 ng/mL. For the same compound, the Tmax ([1]; 5 mg/day, tmax Median, Day 15, 5 mg/day (n = 3)) was 1.98 h, the Tmax ([1]; 5 mg/day, tmax Range, Day 1, 5 mg/day (n = 3)) was 1 to 1.95 h and the Tmax ([1]; 5 mg/day, tmax Range, Day 15, 5 mg/day (n = 3)) was 1.93 to 1.98 h. The AUC [1, 8] was 401 ± 51.6 ng·h/mL, the Cmax [1, 8] was 49.4 ± 14.8 ng/mL and the Cmax ([1]; 10 mg/day, Day 15, 10 mg/day (n = 3)) was 65.9 ± 1.4 ng/mL. The Tmax ([1]; 10 mg/day, tmax Median, Day 1, 10 mg/day (n = 3)) was 2 h, the Tmax ([1]; 10 mg/day, tmax Median, Day 15, 10 mg/day (n = 3)) was 2.02 h and the Tmax ([1]; 10 mg/day, tmax Range, Day 1, 10 mg/day (n = 3)) was 1.92 to 2 h. The Tmax ([1]; 10 mg/day, tmax Range, Day 15, 10 mg/day (n = 3)) was 2 to 2.2 h, the “Time to steady state (Cmin)” value ([1]; repeated once-daily oral dosing) was about 8 days and the “Difference in clearance between Asian and Caucasian patients” value [2] was “no significant differences”. For the same compound, the Tumor response [3] was “partial response”.
